Experimental data: ChEMBL document CHEMBL4270654, “Identification of DK419, a potent inhibitor of Wnt/β-catenin signaling and colorectal cancer growth” (Bioorg Med Chem, 2018)
Active and inactive are the calls of the source. The calls are words filed in the database; no cut-off is given here.

Experiments:
[1] = Inhibition of Wnt3A-stimulated Wnt/beta-catenin pathway in HEK293 cells transfected with p8xTOPFlash, Renilla luciferase plasmid pRL-TK and pLKO.1 after 6 hrs by Dual topflash luciferase reporter assay; assay type: cell-based; settings: Homo sapiens, HEK293, 6 h
How it was run: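 HEK293 cells stably carrying p8xTOPFlash, pRL-TK and pLKO.1 were grown overnight to confluence in MEM/10% FBS with 1 μg/ml puromycin. Wnt-3A conditioned medium (from L Wnt-3A cells) containing compound (0.04–10 μM) or DMSO was added for 6 h. Dual-luciferase was read, with the Wnt3A+DMSO signal set as 100%.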

Homo sapiens [2] = species: Homo sapiens; assay: Inhibition of Wnt/beta-catenin signaling pathway in human HCT116 cells cytosol lysate harboring beta-catenin mutation assessed as reduction in Axin2 protein expression at 5 uM after 18 hrs by Western blot analysis; assay type: cell-based
How it was run: (§1)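 CCRC240, HCT116 or SW480 cells were grown to 50–70% confluency and exposed 18 h to 5 μM compound in DMSO. Whole-cell lysates were blotted for c-Myc, cyclin D1 and survivin. Hypotonic cytosolic fractions, syringe-dispersed and centrifuged 120 min, were blotted for β-catenin and Axin2. β-Actin served as loading control.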

Homo sapiens [3] = species: Homo sapiens; assay: Inhibition of Wnt/beta-catenin signaling pathway in human HCT116 cells cytosol lysate harboring beta-catenin mutation assessed as reduction in beta-catenin protein expression at 5 uM after 18 hrs by Western blot analysis; assay type: cell-based; how it was run: as §1
Homo sapiens [4] = species: Homo sapiens; assay: Inhibition of Wnt/beta-catenin signaling pathway in human HCT116 whole cell lysate harboring beta-catenin mutation assessed as reduction in c-Myc protein expression at 5 uM after 18 hrs by Western blot analysis; how it was run: as §1
Homo sapiens [5] = species: Homo sapiens; assay: Inhibition of Wnt/beta-catenin signaling pathway in human HCT116 whole cell lysate harboring beta-catenin mutation assessed as reduction in cyclin D1 protein expression at 5 uM after 18 hrs by Western blot analysis; how it was run: as §1
Homo sapiens [6] = species: Homo sapiens; assay: Inhibition of Wnt/beta-catenin signaling pathway in human HCT116 whole cell lysate harboring beta-catenin mutation assessed as reduction in survivin protein expression at 5 uM after 18 hrs by Western blot analysis; how it was run: as §1
Homo sapiens [7] = species: Homo sapiens; assay: Inhibition of Wnt/beta-catenin signaling pathway in human SW480 cells cytosol lysate harboring APC mutation assessed as reduction in Axin2 protein expression at 5 uM after 18 hrs by Western blot analysis; assay type: cell-based; how it was run: as §1
Homo sapiens [8] = species: Homo sapiens; assay: Inhibition of Wnt/beta-catenin signaling pathway in human SW480 cells cytosol lysate harboring APC mutation assessed as reduction in beta-catenin protein expression at 5 uM after 18 hrs by Western blot analysis; assay type: cell-based; how it was run: as §1
Homo sapiens [9] = species: Homo sapiens; assay: Inhibition of Wnt/beta-catenin signaling pathway in human SW480 whole cell lysate harboring APC mutation assessed as reduction in c-Myc protein expression at 5 uM after 18 hrs by Western blot analysis; how it was run: as §1
Homo sapiens [10] = species: Homo sapiens; assay: Inhibition of Wnt/beta-catenin signaling pathway in human SW480 whole cell lysate harboring APC mutation assessed as reduction in cyclin D1 protein expression at 5 uM after 18 hrs by Western blot analysis; how it was run: as §1
Homo sapiens [11] = species: Homo sapiens; assay: Inhibition of Wnt/beta-catenin signaling pathway in human SW480 whole cell lysate harboring APC mutation assessed as reduction in survivin protein expression at 5 uM after 18 hrs by Western blot analysis; how it was run: as §1
Homo sapiens [12] = species: Homo sapiens; assay: Inhibition of Wnt/beta-catenin signaling pathway in human CRC240 cells cytosol lysate assessed as reduction in Axin2 protein expression at 5 uM after 18 hrs by Western blot analysis; assay type: cell-based; how it was run: as §1
Homo sapiens [13] = species: Homo sapiens; assay: Inhibition of Wnt/beta-catenin signaling pathway in human CRC240 cells cytosol lysate assessed as reduction in beta-catenin protein expression at 5 uM after 18 hrs by Western blot analysis; assay type: cell-based; how it was run: as §1
Homo sapiens [14] = species: Homo sapiens; assay: Inhibition of Wnt/beta-catenin signaling pathway in human CRC240 whole cell lysate assessed as reduction in c-Myc protein expression at 5 uM after 18 hrs by Western blot analysis; how it was run: as §1
Homo sapiens [15] = species: Homo sapiens; assay: Inhibition of Wnt/beta-catenin signaling pathway in human CRC240 whole cell lysate assessed as reduction in cyclin D1 protein expression at 5 uM after 18 hrs by Western blot analysis; how it was run: as §1
Homo sapiens [16] = species: Homo sapiens; assay: Inhibition of Wnt/beta-catenin signaling pathway in human CRC240 whole cell lysate assessed as reduction in survivin protein expression at 5 uM after 18 hrs by Western blot analysis; how it was run: as §1
[17] = target: AMP-activated protein kinase, AMPK (Homo sapiens) (UniProt P54646+O43741+P54619+Q9UGJ0+Q9Y478+Q13131+Q9UGI9); assay: Induction of AMPK phosphorylation in human CCD-841-CoN cells at 0.1 to 10 uM after 2 hrs by Western blot analysis; assay type: cell-based
How it was run: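 Colonic epithelial CCD841Co cells were seeded at 0.27 million per well on poly-D-lysine-coated wells and attached overnight. Medium was then switched to glucose-free DMEM with 2 mM pyruvate and 2 mM glutamine containing compound or DMSO. Whole-cell lysates were immunoblotted for phospho-Thr172 AMPK and total AMPK, with β-actin as loading control. Methods give 30 min exposure; legend gives 2 h.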

SW948 = assay: Antiproliferative activity against human SW948 cells after 72 hrs by colorimetric MTS assay; assay type: functional, cell-based; settings: SW948, 72 h
How it was run: (§2)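 Cells plated at 5000 per well in their own media (Leibovitz's for SW948; McCoy's 5A for HT-29/HCT116; MEM for SW480; RPMI for CRC240/DLD-1) with 10% FBS. Exposed 72 h to compound, 0.001–10 μM or 0.04–10 μM, then colorimetric MTS read-out. […] CRC240 is a patient-derived xenograft line.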

HT-29 = assay: Antiproliferative activity against human HT-29 cells after 72 hrs by colorimetric MTS assay; assay type: functional, cell-based; settings: HT-29, 72 h; how it was run: as §2
HCT-116 = assay: Antiproliferative activity against human HCT116 cells after 72 hrs by colorimetric MTS assay; assay type: functional, cell-based; settings: HCT-116, 72 h; how it was run: as §2
[18] = Antiproliferative activity against human CRC240 cells after 72 hrs by colorimetric MTS assay; assay type: functional, cell-based; how it was run: as §2
SW480 = assay: Antiproliferative activity against human SW480 cells after 72 hrs by colorimetric MTS assay; assay type: functional, cell-based; settings: SW480, 72 h; how it was run: as §2
DLD-1 = assay: Antiproliferative activity against human DLD1 cells after 72 hrs by colorimetric MTS assay; assay type: functional, cell-based; settings: DLD-1, 72 h; how it was run: as §2
[19] = AUC (0 to infinity) in NOD/SCID mouse at 200 mg/kg, po by LC-MS/MS-based non-compartmental extravascular input analysis; assay type: ADME, organism-based; set-up: dose 200 mg/kg, time infinity, route oral; settings: in vivo
Mus musculus [20] = assay: Dose normalized AUC (0 to infinity) in NOD/SCID mouse at 200 mg/kg, po by LC-MS/MS-based non-compartmental extravascular input analysis; assay type: ADME, organism-based; settings: in vivo
[21] = AUC (0 to 24 hrs) in NOD/SCID mouse at 200 mg/kg, po by LC-MS/MS-based non-compartmental extravascular input analysis; assay type: ADME, organism-based; set-up: time < 24 hr, dose 200 mg/kg, route oral; settings: in vivo
Mus musculus [22] = assay: Apparent volume of distribution in NOD/SCID mouse at 200 mg/kg, po by LC-MS/MS-based non-compartmental extravascular input analysis; assay type: ADME, organism-based; settings: in vivo
[23] = MRT in NOD/SCID mouse at 200 mg/kg, po by LC-MS/MS-based non-compartmental extravascular input analysis; assay type: ADME, organism-based; settings: in vivo
Mus musculus [24] = assay: Toxicity in NOD/SCID mouse xenografted with human CRC240 cells assessed as change in body weight at 72 mg/kg, po administered 11 days and measured on day 4, 8 during compound dosing and day 11 post last dose; assay type: organism-based; settings: in vivo, 264 h
How it was run: (§3)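 Minced CRC240 PDX tissue (150 mg/ml in PBS, 200 μl) implanted in flanks of NOD/SCID mice. At about 100 mm3 tumours, mice randomized and dosed orally once daily for 11 days. Vehicle: 10% 1-methyl-2-pyrrolidinone/90% PEG300, with dosing suspensions or solutions at […] or 0.2 mg/ml. Tumour size and body weight recorded on days 0, 4, 8 and 11. n = 3, two-tailed t-test versus vehicle.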

Homo sapiens [25] = assay: Antitumor activity against human CRC240 cells xenografted in NOD/SCID mouse at 72 mg/kg, po administered 11 days and measured on day 4, 8 during compound dosing and day 11 post last dose; assay type: functional, organism-based; how it was run: as §3
[26] = target: Frizzled-1 (Homo sapiens) (UniProt Q9UP38); assay: Induction of GFP-tagged Fzd1 (unknown origin) internalization expressed in human U2OS cells at 12.5 after 6 hrs by confocal microscopic method; assay type: functional, cell-based
Sequence of Frizzled-1 (Homo sapiens) (Q9UP38 70-647 limits assumed): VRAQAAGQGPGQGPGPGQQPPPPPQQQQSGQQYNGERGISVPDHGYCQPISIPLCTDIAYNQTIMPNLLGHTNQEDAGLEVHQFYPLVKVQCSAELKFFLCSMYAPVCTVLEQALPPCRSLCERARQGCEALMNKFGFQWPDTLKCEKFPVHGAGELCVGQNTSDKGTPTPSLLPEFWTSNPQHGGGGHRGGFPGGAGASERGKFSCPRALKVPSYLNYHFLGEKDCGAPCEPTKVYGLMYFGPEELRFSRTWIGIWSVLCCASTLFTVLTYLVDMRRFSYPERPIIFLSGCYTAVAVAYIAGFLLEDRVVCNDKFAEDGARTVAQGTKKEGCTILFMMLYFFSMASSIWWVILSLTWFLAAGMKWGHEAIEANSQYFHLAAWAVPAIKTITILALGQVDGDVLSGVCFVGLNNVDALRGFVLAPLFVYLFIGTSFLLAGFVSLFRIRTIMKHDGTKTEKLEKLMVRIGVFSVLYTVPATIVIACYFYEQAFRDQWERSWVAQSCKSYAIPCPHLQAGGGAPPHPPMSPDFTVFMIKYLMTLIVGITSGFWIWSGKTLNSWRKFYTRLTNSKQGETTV
How it was run: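 U2OS cells stably expressing Fzd1-GFP were grown 24 h in confocal dishes and then treated 6 h at 37 °C with 12.5 μM compound, DMSO as control. Cells were fixed in 4% paraformaldehyde and imaged by confocal microscopy (488 nm excitation). Internalization was scored as intracellular green punctate vesicles.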

CCD-841CoN [27] = assay: Stimulation of mitochondrial respiration in human CCD-841-CoN cells assessed as increase in oxygen consumption rate at 1 uM in presence of rotenone and […] antimycin A by polarographic analysis; assay type: functional, cell-based
How it was run: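 CCD841Co cells were plated at 8000 per well and attached overnight. OCR was measured on a Seahorse XFp analyzer under basal conditions after 1 μM compound or DMSO was added. This was followed by 1 μM oligomycin, 1 μM FCCP, then 0.5 μM rotenone plus antimycin A (Mito Stress Test). Data given as mean ± SD, n = 2.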

CCD-841CoN [28] = assay: Stimulation of mitochondrial respiration in human CCD-841-CoN cells assessed as increase in oxygen consumption rate at 1 uM under basal conditions by polarographic analysis

IC50 [1]: 450 nM | inhibition (Homo sapiens [4]): Active | inhibition (Homo sapiens [5]): Active | inhibition (Homo sapiens [9]): Active | inhibition (Homo sapiens [10]): Active | inhibition (Homo sapiens [14]): Active | inhibition (Homo sapiens [15]): Active | Activity [17]: Active | IC50 (SW948): 110 nM | IC50 (HT-29): 130 nM | IC50 (HCT-116): 410 nM | IC50 (SW480): 980 nM | IC50 (DLD-1): 2390 nM | AUC(0-inf) [19]: 1020 ng·h/mL | AUC/dose (Mus musculus [20]): 0.005 µg·h/mL | AUC(0-t) at 24 h [21]: 1010 ng·h/mL | Vz (Mus musculus [22]): 0.9 L/kg | MRT [23]: 6.8 h | Activity [26]: Active
Structure (SMILES): O=C(Nc1ccc([N+](=O)[O-])cc1Cl)c1cc(Cl)ccc1O [NICLOSAMIDE]
inhibition (Homo sapiens [2]): Active | inhibition (Homo sapiens [3]): Active | inhibition (Homo sapiens [6]): Active | inhibition (Homo sapiens [7]): Active | inhibition (Homo sapiens [8]): Active | inhibition (Homo sapiens [11]): Active | inhibition (Homo sapiens [12]): Active | inhibition (Homo sapiens [13]): Active | inhibition (Homo sapiens [16]): Active | IC50 [18]: 890 nM | Activity (Mus musculus [24]): Non-Toxic | Activity (Homo sapiens [25]): Active | Activity (CCD-841CoN [27]): inactive | Activity (CCD-841CoN [28]): Active
